# From ChEMBL document CHEMBL4390678, “Structure-Activity Relationship of Purine and Pyrimidine Nucleotides as Ecto-5'-Nucleotidase (CD73) Inhibitors” (J Med Chem, 2019)
# Assays:
# 5'-nucleotidase = molecular target: T1, 5'-nucleotidase (Rattus norvegicus, UniProt P21588); assay: Inhibition of recombinant rat C-terminal His-tagged soluble form of CD73 expressed in baculovirus infected Sf9 insect cells using [2,8-3H]AMP as substrate measured after 25 mins by scintillation counting method
# T1 sequence (P21588 whole entry): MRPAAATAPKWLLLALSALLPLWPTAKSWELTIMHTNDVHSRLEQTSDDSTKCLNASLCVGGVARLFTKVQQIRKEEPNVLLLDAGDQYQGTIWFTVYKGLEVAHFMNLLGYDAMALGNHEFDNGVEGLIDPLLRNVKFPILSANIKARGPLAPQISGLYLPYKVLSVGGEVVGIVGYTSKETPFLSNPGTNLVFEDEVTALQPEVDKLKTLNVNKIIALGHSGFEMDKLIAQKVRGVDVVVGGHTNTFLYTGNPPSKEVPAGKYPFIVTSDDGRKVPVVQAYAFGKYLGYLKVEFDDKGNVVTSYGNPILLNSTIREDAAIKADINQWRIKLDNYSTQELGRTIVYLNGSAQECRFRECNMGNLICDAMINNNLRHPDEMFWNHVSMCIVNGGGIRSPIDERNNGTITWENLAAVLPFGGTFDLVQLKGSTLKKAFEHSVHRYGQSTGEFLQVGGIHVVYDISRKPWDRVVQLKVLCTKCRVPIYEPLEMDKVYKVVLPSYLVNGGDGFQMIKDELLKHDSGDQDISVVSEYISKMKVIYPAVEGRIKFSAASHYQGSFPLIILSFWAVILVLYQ
# Summary of the method: (§1)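 Enzyme is soluble rat CD73 from Sf9 cells, 1.63 ng per vial, in 25 mM Tris, 140 mM NaCl, 25 mM NaH2PO4, pH 7.4. […] Stopped by LaCl3 precipitation and GF/B filtration, then counted. Each compound first screened at 1 µM.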
# [1] = molecular target: T2, 5'-nucleotidase (Rattus norvegicus) (UniProt P21588); assay: Inhibition of recombinant rat C-terminal His-tagged soluble form of CD73 expressed in baculovirus infected Sf9 insect cells at 1 uM using [2,8-3H]AMP as substrate measured after 25 mins by scintillation counting method relative to control; summary of the method: as §1
# T2 sequence (whole entry): T1 sequence (P21588 whole entry)
Ki (5'-nucleotidase),inhibition [1],Compound
> 1 µM,8%,O=c1ccn([C@@H]2O[C@H](COP(=O)(O)CP(=O)(O)O)[C@@H](O)[C@@H]2O)c(=O)[nH]1
0.162 µM,> 50%,O=c1[nH]c(=O)n([C@@H]2O[C@H](COP(=O)(O)CP(=O)(O)O)[C@@H](O)[C@H]2O)cc1I
0.0867 µM,> 50%,O=c1[nH]c(=O)n([C@@H]2O[C@H](COP(=O)(O)CP(=O)(O)O)[C@@H](O)[C@H]2O)cc1Cl
1.83 µM,> 50%,O=c1ccn([C@@H]2O[C@H](COP(=O)(O)CP(=O)(O)O)[C@@H](O)[C@H]2O)c(=O)[nH]1
0.424 µM,> 50%,C=C(Cl)c1cn([C@@H]2O[C@H](COP(=O)(O)CP(=O)(O)O)[C@@H](O)[C@H]2O)c(=O)[nH]c1=O
> 1 µM,3%,CO[C@@H]1[C@H](O)[C@@H](COP(=O)(O)CP(=O)(O)O)O[C@H]1n1cc(C)c(=O)[nH]c1=O
2.03 µM,> 50%,Cc1cn([C@@H]2O[C@H](COP(=O)(O)CP(=O)(O)O)[C@@H](O)[C@H]2O)c(=O)nc1N
1.86 µM,> 50%,Cn1c(=O)ccn([C@@H]2O[C@H](COP(=O)(O)CP(=O)(O)O)[C@@H](O)[C@H]2O)c1=O
> 1 µM,9%,Cc1cn([C@@H]2O[C@H](COP(=O)(O)CCP(=O)(O)O)[C@@H](O)[C@H]2O)c(=O)[nH]c1=O
0.338 µM,> 50%,Cc1cn([C@@H]2O[C@H](COP(=O)(O)CP(=O)(O)O)[C@@H](O)[C@H]2O)c(=O)[nH]c1=O
0.0887 µM,> 50%,O=c1[nH]c(=O)n([C@@H]2O[C@H](COP(=O)(O)CP(=O)(O)O)[C@@H](O)[C@H]2O)cc1Br
> 1 µM,21%,O=c1cnn([C@@H]2O[C@H](COP(=O)(O)CP(=O)(O)O)[C@@H](O)[C@H]2O)c(=O)[nH]1
0.257 µM,> 50%,CO/N=c1/ccn([C@@H]2O[C@H](COP(=O)(O)CP(=O)(O)O)[C@@H](O)[C@H]2O)c(=O)[nH]1
0.349 µM,> 50%,Nc1nc(=O)n([C@@H]2O[C@H](COP(=O)(O)CP(=O)(O)O)[C@@H](O)[C@H]2O)cc1F
> 1 µM,7%,O=c1ccn([C@@H]2O[C@H](COP(=O)(O)CP(=O)(O)O)[C@@H](O)[C@H]2O)c(=S)[nH]1
0.276 µM,> 50%,C#Cc1cn([C@@H]2O[C@H](COP(=O)(O)CP(=O)(O)O)[C@@H](O)[C@H]2O)c(=O)[nH]c1=O

# Continued, molecule first:
Compound,Ki (5'-nucleotidase),inhibition [1]
Nc1ccn([C@@H]2O[C@H](COP(=O)(O)CP(=O)(O)O)[C@@H](O)[C@H]2O)c(=O)n1,0.898 µM,> 50%
Nc1nc(=O)n([C@@H]2O[C@H](COP(=O)(O)CP(=O)(O)O)[C@@H](O)[C@H]2O)cc1I,0.502 µM,> 50%
O=c1ccn([C@@H]2O[C@H](COP(=O)(O)CP(=O)(O)O)[C@@H](O)[C@@H]2F)c(=O)[nH]1,1.75 µM,> 50%
Nc1ccn([C@H]2C[C@H](O)[C@@H](COP(=O)(O)CP(=O)(O)O)O2)c(=O)n1,> 1 µM,18%
O=c1ccn([C@@H]2O[C@H](COP(=O)(O)CP(=O)(O)O)[C@@H](O)[C@H]2O)c(=O)n1Cc1ccccc1,> 1 µM,3%
Nc1ncnc2c1ncn2[C@@H]1O[C@H](COP(=O)(O)CP(=O)(O)O)C[C@H]1O,1.97 µM,> 50%
Nc1ncnc2c1ncn2[C@H]1C[C@H](O)[C@@H](COP(=O)(O)CP(=O)(O)O)O1,> 1 µM,30%
CCn1c(=O)ccn([C@@H]2O[C@H](COP(=O)(O)CP(=O)(O)O)[C@@H](O)[C@H]2O)c1=O,> 1 µM,4%
Nc1ccnc2c1ncn2[C@@H]1O[C@H](COP(=O)(O)CP(=O)(O)O)[C@@H](O)[C@H]1O,> 1 µM,36%
[N-]=[N+]=N[C@@H]1[C@H](O)[C@@H](COP(=O)(O)CP(=O)(O)O)O[C@H]1n1ccc(=O)[nH]c1=O,> 1 µM,9%
C=C(Cl)c1cn([C@@H]2O[C@H](COP(=O)(O)CP(=O)(O)O)[C@@H](O)[C@H]2O)c(=O)n(C)c1=O,1.05 µM,> 50%
Nc1ncnc2c1ccn2[C@@H]1O[C@H](COP(=O)(O)CP(=O)(O)O)[C@@H](O)[C@H]1O,0.0886 µM,> 50%
Nc1nccc2c1ncn2[C@@H]1O[C@H](COP(=O)(O)CP(=O)(O)O)[C@@H](O)[C@H]1O,> 1 µM,36%
Cc1cn([C@H]2C[C@H](O)[C@@H](COP(=O)(O)CP(=O)(O)O)O2)c(=O)[nH]c1=O,0.639 µM,> 50%
CCn1c(=O)n([C@@H]2O[C@H](COP(=O)(O)CP(=O)(O)O)[C@@H](O)[C@H]2O)cc/c1=N\OCc1ccccc1,0.262 µM,> 50%
O=c1cc(O)ccn1[C@@H]1O[C@H](COP(=O)(O)CP(=O)(O)O)[C@@H](O)[C@H]1O,> 1 µM,19%
N[C@@H]1[C@H](O)[C@@H](COP(=O)(O)CP(=O)(O)O)O[C@H]1n1ccc(=O)[nH]c1=O,> 1 µM,2%
Nc1ncnc2c1ncn2[C@@H]1O[C@H](COP(=O)(O)CP(=O)(O)O)[C@@H](O)[C@H]1N,> 1 µM,2%
CCOP(=O)(O)OP(=O)(O)OC[C@H]1O[C@@H](n2ccc(=O)[nH]c2=S)[C@H](O)[C@@H]1O,> 1 µM,10%
O=c1ccn([C@@H]2O[C@H](COP(=O)(O)CCP(=O)(O)O)[C@@H](O)[C@H]2O)c(=O)[nH]1,> 1 µM,4%
O=c1ccn([C@H]2C[C@H](O)[C@@H](CO[P@@](=O)(O)CP(=O)(O)O)O2)c(=O)[nH]1,> 1 µM,37%
O=c1ccn([C@@H]2O[C@H](COP(=O)(O)CP(=O)(O)O)[C@@H](O)[C@H]2F)c(=O)[nH]1,> 1 µM,11%
O=c1[nH]/c(=N\OCc2ccccc2)ccn1[C@@H]1O[C@H](COP(=O)(O)CP(=O)(O)O)[C@@H](O)[C@H]1O,0.112 µM,> 50%
O=c1ccn([C@@]23C[C@H]2[C@H](COP(=O)(O)CP(=O)(O)O)[C@@H](O)[C@H]3O)c(=O)[nH]1,> 1 µM,12%
CCCn1c(=O)ccn([C@@H]2O[C@H](COP(=O)(O)CP(=O)(O)O)[C@@H](O)[C@H]2O)c1=O,> 1 µM,7%
O=c1[nH]/c(=N/OCc2ccccc2)ccn1[C@H]1C[C@H](O)[C@@H](COP(=O)(O)CP(=O)(O)O)O1,0.78 µM,> 50%
Nc1ncnc2c1ncn2[C@@H]1O[C@H](CO)[C@@H](OP(=O)(O)CP(=O)(O)O)[C@H]1N,> 1 µM,8%
Cc1cn([C@@H]2O[C@H](COP(=O)(O)CP(=O)(O)O)[C@@H](O)[C@H]2O)c(=O)[nH]/c1=N/OCc1ccccc1,0.321 µM,> 50%
